Results reported in ChEMBL document CHEMBL1123585, “Differential effects of N-terminal modifications on the biological potencies of growth hormone releasing factor analogues with varying chain lengths” (1987).
“And” between values parts separate entries of the source, which are not always exact repeats. Equal values may be shown once.

Tests used:
[1] = target: T1, Growth hormone-releasing hormone receptor (Rattus norvegicus) (UniProt Q02644); test: Tested for the potency of growth hormone (GRF) on subcutaneous administration in anesthetized male Charles River rats; assay type: functional, organism-based
T1 sequence (whole entry): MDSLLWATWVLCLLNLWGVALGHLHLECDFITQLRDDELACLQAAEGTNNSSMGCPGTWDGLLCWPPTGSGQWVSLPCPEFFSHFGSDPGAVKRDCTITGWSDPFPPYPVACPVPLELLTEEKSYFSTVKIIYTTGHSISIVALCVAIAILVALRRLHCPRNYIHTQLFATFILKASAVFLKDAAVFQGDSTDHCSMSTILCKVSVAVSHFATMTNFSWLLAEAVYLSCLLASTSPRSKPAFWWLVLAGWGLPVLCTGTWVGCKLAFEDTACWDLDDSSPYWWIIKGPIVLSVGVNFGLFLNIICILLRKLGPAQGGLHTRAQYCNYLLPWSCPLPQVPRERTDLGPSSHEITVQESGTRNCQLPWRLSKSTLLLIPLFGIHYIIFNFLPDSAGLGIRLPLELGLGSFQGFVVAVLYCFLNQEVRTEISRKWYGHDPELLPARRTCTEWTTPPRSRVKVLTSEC
How it was run: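 Pentobarbital-anesthetized male rats (175-275 g), six to nine per group, received two subcutaneous doses of analogue or of reference GRF(1-29)NH2, in 0.5 mL, 30 min after anesthesia. Plasma GH measured by RIA 15 min later. Potency with 95% confidence limits calculated from a four-point assay design by the Pugsley method.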

[2] = target: T1, Growth hormone-releasing hormone receptor (Rattus norvegicus); test: In vitro rat pituitary cell growth hormone response was obtained; assay type: functional, cell-based; settings: Pituitary gland cell
Rattus norvegicus [3] = species: Rattus norvegicus; test: In vitro rat pituitary cell growth hormone response to the compound was obtained; assay type: functional, Pituitary gland cell
[4] = target: T1, Growth hormone-releasing hormone receptor (Rattus norvegicus); test: Effect on growth hormone release(GRF) was determined in nembutal-anesthetized rat, at dose of 10 ug/100 g body weight.; assay type: functional
How it was run: (§1)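 Male Charles River rats (175-275 g), anesthetized with sodium pentobarbital 6 mg/100 g body weight. Six to nine per group. Peptide or saline given subcutaneously in 0.5 mL, 30 min after anesthetic. Jugular vein blood taken 15 min post-injection. Plasma GH measured by radioimmunoassay and reported as ng/mL, mean ± SEM.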

[5] = target: T1, Growth hormone-releasing hormone receptor (Rattus norvegicus); test: Effect on growth hormone release(GRF) was determined in nembutal-anesthetized rat, at dose of 100 ug/100 g body weight.; assay type: functional; how it was run: as §1
Rattus norvegicus [6] = test: Effect on growth hormone release(GRF) was determined in nembutal-anesthetized rat, at dose of 50 ug/100 g body weight.; assay type: functional, organism-based; how it was run: as §1
Rattus norvegicus [7] = test: Effect on growth hormone release(GRF) was determined in nembutal-anesthetized rat, at dose of 20 ug/100 g body weight.; assay type: functional, organism-based; how it was run: as §1

Molecule: CC[C@H](C)[C@H](NC(=O)[C@H](C)NC(=O)[C@H](CC(=O)O)NC(=O)[C@H](C)NC(=O)[C@@H](N)Cc1ccc(O)cc1)C(=O)N[C@@H](Cc1ccccc1)C(=O)N[C@H](C(=O)N[C@@H](CC(N)=O)C(=O)N[C@@H](CO)C(=O)N[C@@H](Cc1ccc(O)cc1)C(=O)N[C@@H](CCCN=C(N)N)C(=O)N[C@@H](CCCCN)C(=O)N[C@H](C(=O)N[C@@H](CC(C)C)C(=O)NCC(=O)N[C@@H](CCC(N)=O)C(=O)N[C@@H](CC(C)C)C(=O)N[C@@H](CO)C(=O)N[C@@H](C)C(=O)N[C@@H](CCCN=C(N)N)C(=O)N[C@@H](CCCCN)C(=O)N[C@@H](CC(C)C)C(=O)N[C@@H](CC(C)C)C(=O)N[C@@H](CCC(N)=O)C(N)=O)C(C)C)[C@@H](C)O
- Potency [1]: < 1%
- Potency [2]: 0.008%

Molecule: CC[C@H](C)[C@H](NC(=O)C(CC(=O)O)NC(=O)[C@H](CCC(N)=O)NC(=O)[C@H](CC(C)C)NC(=O)[C@H](CC(C)C)NC(=O)[C@H](CCCCN)NC(=O)[C@H](CCCN=C(N)N)NC(=O)[C@H](C)NC(=O)[C@H](CO)NC(=O)[C@H](CC(C)C)NC(=O)[C@H](CCC(N)=O)NC(=O)CNC(=O)[C@H](CC(C)C)NC(=O)[C@@H](NC(=O)[C@H](CCCCN)NC(=O)[C@H](CCCN=C(N)N)NC(=O)[C@H](Cc1ccc(O)cc1)NC(=O)[C@H](CO)NC(=O)[C@H](CC(N)=O)NC(=O)[C@@H](NC(=O)[C@H](Cc1ccccc1)NC(=O)[C@@H](NC(=O)[C@H](C)NC(=O)C(CC(=O)O)NC(=O)[C@@H](C)NC(=O)[C@@H](N)Cc1ccc(O)cc1)[C@@H](C)CC)[C@@H](C)O)C(C)C)C(=O)N[C@@H](CCSC)C(=O)N[C@@H](CO)C(=O)N[C@@H](CCCN=C(N)N)C(N)=O (stereo in doubt)
- Potency [1]: 670%
- Potency (Rattus norvegicus [3]): 150%

Molecule: CC[C@H](C)[C@H](NC(=O)[C@H](C)NC(=O)[C@H](CC(=O)O)NC(=O)[C@H](C)NC(=O)[C@@H](N)Cc1ccc(O)cc1)C(=O)N[C@@H](Cc1ccccc1)C(=O)N[C@H](C(=O)N[C@H](CC(N)=O)C(=O)N[C@@H](CO)C(=O)N[C@@H](Cc1ccc(O)cc1)C(=O)N[C@@H](CCCN=C(N)N)C(=O)N[C@@H](CCCCN)C(=O)N[C@H](C(=O)N[C@@H](CC(C)C)C(=O)NCC(=O)N[C@@H](CCC(N)=O)C(=O)N[C@@H](CC(C)C)C(=O)N[C@@H](CO)C(=O)N[C@@H](C)C(=O)N[C@@H](CCCN=C(N)N)C(=O)N[C@@H](CCCCN)C(=O)N[C@@H](CC(C)C)C(=O)N[C@@H](CC(C)C)C(=O)N[C@@H](CCC(N)=O)C(=O)N[C@@H](CC(=O)O)C(=O)N[C@H](C(=O)N[C@@H](CCSC)C(=O)N[C@@H](CO)C(=O)N[C@@H](CCCN=C(N)N)C(N)=O)[C@@H](C)CC)C(C)C)[C@@H](C)O
- Potency [1]: 220%

Molecule: CC[C@H](C)[C@H](NC(=O)[C@H](C)NC(=O)[C@@H](CC(=O)O)NC(=O)[C@@H](C)NC(=O)[C@@H](N)Cc1ccc(O)cc1)C(=O)N[C@@H](Cc1ccccc1)C(=O)N[C@H](C(=O)N[C@H](CC(N)=O)C(=O)N[C@@H](CO)C(=O)N[C@@H](Cc1ccc(O)cc1)C(=O)N[C@@H](CCCN=C(N)N)C(=O)N[C@@H](CCCCN)C(=O)N[C@H](C(=O)N[C@@H](CC(C)C)C(=O)NCC(=O)N[C@@H](CCC(N)=O)C(=O)N[C@@H](CC(C)C)C(=O)N[C@@H](CO)C(=O)N[C@@H](C)C(=O)N[C@@H](CCCN=C(N)N)C(=O)N[C@@H](CCCCN)C(=O)N[C@@H](CC(C)C)C(N)=O)C(C)C)[C@@H](C)O
- Plasma GH release [4]: 314 ng/mL
- Plasma GH release [5]: 340 ng/mL
- Potency [1]: < 5%

Molecule: CC[C@H](C)[C@H](NC(=O)[C@H](C)NC(=O)[C@H](CC(=O)O)NC(=O)[C@@H](C)N(C)C(=O)[C@@H](N)Cc1ccc(O)cc1)C(=O)N[C@@H](Cc1ccccc1)C(=O)N[C@H](C(=O)N[C@H](CC(N)=O)C(=O)N[C@@H](CO)C(=O)N[C@@H](Cc1ccc(O)cc1)C(=O)N[C@@H](CCCN=C(N)N)C(=O)N[C@@H](CCCCN)C(=O)N[C@H](C(=O)N[C@@H](CC(C)C)C(=O)NCC(=O)N[C@@H](CCC(N)=O)C(=O)N[C@@H](CC(C)C)C(=O)N[C@@H](CO)C(=O)N[C@@H](C)C(=O)N[C@@H](CCCN=C(N)N)C(=O)N[C@@H](CCCCN)C(=O)N[C@@H](CC(C)C)C(N)=O)C(C)C)[C@@H](C)O
- Plasma GH release [4]: 512 ng/mL
- Plasma GH release [5]: 385 ng/mL
- Potency [1]: < 5%

Molecule: CC[C@H](C)[C@H](NC(=O)[C@H](C)NC(=O)[C@H](CC(=O)O)NC(=O)[C@H](C)NC(=O)[C@H](Cc1ccc(O)cc1)NC(C)=O)C(=O)N[C@@H](Cc1ccccc1)C(=O)N[C@H](C(=O)N[C@@H](CC(N)=O)C(=O)N[C@@H](CO)C(=O)N[C@@H](Cc1ccc(O)cc1)C(=O)N[C@@H](CCCN=C(N)N)C(=O)N[C@@H](CCCCN)C(=O)N[C@H](C(=O)N[C@@H](CC(C)C)C(=O)NCC(=O)N[C@@H](CCC(N)=O)C(=O)N[C@@H](CC(C)C)C(=O)N[C@@H](CO)C(=O)N[C@@H](C)C(=O)N[C@@H](CCCN=C(N)N)C(=O)N[C@@H](CCCCN)C(=O)N[C@@H](CC(C)C)C(=O)N[C@@H](CC(C)C)C(=O)N[C@@H](CCC(N)=O)C(=O)N[C@@H](CC(=O)O)C(=O)N[C@H](C(=O)N[C@@H](CCSC)C(=O)N[C@@H](CO)C(=O)N[C@@H](CCCN=C(N)N)C(N)=O)[C@@H](C)CC)C(C)C)[C@@H](C)O
- Potency [1]: 1200%
- Potency (Rattus norvegicus [3]): 240%

Molecule: CC[C@H](C)[C@H](NC(=O)[C@H](C)NC(=O)[C@H](CC(=O)O)NC(=O)[C@@H](C)NC(=O)[C@@H](N)Cc1ccc(O)cc1)C(=O)N[C@@H](Cc1ccccc1)C(=O)N[C@H](C(=O)N[C@H](CC(N)=O)C(=O)N[C@@H](CO)C(=O)N[C@@H](Cc1ccc(O)cc1)C(=O)N[C@@H](CCCN=C(N)N)C(=O)N[C@@H](CCCCN)C(=O)N[C@H](C(=O)N[C@@H](CC(C)C)C(=O)NCC(=O)N[C@@H](CCC(N)=O)C(=O)N[C@@H](CC(C)C)C(=O)N[C@@H](CO)C(=O)N[C@@H](C)C(=O)N[C@@H](CCCN=C(N)N)C(=O)N[C@@H](CCCCN)C(=O)N[C@@H](CC(C)C)C(N)=O)C(C)C)[C@@H](C)O
- Plasma GH release [4]: 417 ng/mL and 305 ng/mL
- Potency [1]: < 5%

Molecule: Ac-HADAIFTNSYRKVLGQLSARKLLQ-NH2
- Plasma GH release [4]: 358 ng/mL
- Plasma GH release [5]: 719 ng/mL
- Potency [1]: < 5%

Molecule: Ac-YADAIFTNSYRKVLGQLSARKLLQDIL-NH2
- Plasma GH release (Rattus norvegicus [6]): 2730 ng/mL
- Plasma GH release (Rattus norvegicus [7]): 1270 ng/mL
- Potency [1]: 54%

Molecule: Ac-YADAIFTNSYRKVLGQLSARKLLQ-NH2
- Plasma GH release [4]: 396 ng/mL
- Plasma GH release [5]: 664 ng/mL
- Potency [1]: < 5%

Molecule: CC[C@H](C)[C@H](NC(=O)[C@H](C)NC(=O)[C@@H](CC(=O)O)NC(=O)[C@H](C)NC(=O)[C@@H](N)Cc1ccc(O)cc1)C(=O)N[C@@H](Cc1ccccc1)C(=O)N[C@H](C(=O)N[C@H](CC(N)=O)C(=O)N[C@@H](CO)C(=O)N[C@@H](Cc1ccc(O)cc1)C(=O)N[C@@H](CCCN=C(N)N)C(=O)N[C@@H](CCCCN)C(=O)N[C@H](C(=O)N[C@@H](CC(C)C)C(=O)NCC(=O)N[C@@H](CCC(N)=O)C(=O)N[C@@H](CC(C)C)C(=O)N[C@@H](CO)C(=O)N[C@@H](C)C(=O)N[C@@H](CCCN=C(N)N)C(=O)N[C@@H](CCCCN)C(=O)N[C@@H](CC(C)C)C(N)=O)C(C)C)[C@@H](C)O
- Plasma GH release [4]: 498 ng/mL
- Plasma GH release [5]: 401 ng/mL
- Potency [1]: < 5%
